From ChEMBL document CHEMBL3856184, “Tyrosol and hydroxytyrosol derivatives as antitrypanosomal and antileishmanial agents” (Eur J Med Chem, 2016) come the findings set out here.

Data set [1] relates to Leishmania donovani. The data set can be described thus: Antileishmanial activity against Leishmania donovani MON-2 MHOM/IN/1996/THAK35 amastigotes infected in mouse J774A.1 cells after 72 hrs by alamarBlue assay. The settings on record: MON-2 MHOM/IN/1996/THAK35, J774.A1, 72 h. The data set is classed as functional, cell-based.
A short description of data set [2]: Selectivity index, ratio of IC50 for human MRC5 cells to IC50 for bloodstream form of Trypanosoma brucei brucei S16. The class given is toxicity, cell-based. The settings on record: read-out: Ratio IC50.
In data set [3] the test system is Trypanosoma brucei brucei. Briefly: Antitrypanosomal activity against bloodstream form of Trypanosoma brucei brucei S16 assessed as inhibition of proliferation measured after 72 hrs by alamarBlue assay. The data set is classed as functional. The settings on record: S16, 72 h. In short, it runs like this: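 Bloodstream forms cultured in HMI-9 with 10% hiFBS at 37 °C, 5% CO₂. Seeded at 1 × 10⁴ per mL with increasing compound concentrations for 72 h under the same conditions. Proliferation read by alamarBlue fluorescence, excitation 550 nm and emission 590 nm.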

In data set [4] the test system is Leishmania donovani. The data set can be described thus: Antileishmanial activity against Leishmania donovani MHOM/ET/67/HU3 axenic amastigotes at 20 uM after 72 hrs by resazurin-based assay relative to control. Particulars: MHOM/ET/67/HU3, 72 h. The data set is classed as functional. The procedure, abridged:
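Axenic amastigotes grown in Schneider medium with 20% hiFBS, pH 5.4, 37 °C, 5% CO₂. 10⁶ parasites/ml exposed to a single 20 μM concentration for 72 h at 37 °C. Viability read by resazurin assay, reported as percent inhibition.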
(In general: The colour change of resazurin is a common sign of viable cells or microbes.)

Data set [5] can be described thus: Cytotoxicity against human MRC5 cells assessed as inhibition of cell proliferation measured after 72 hrs by MTT assay. The class given is toxicity, cell-based. In short, it runs like this:
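SV-40 transformed fetal lung fibroblasts kept in DMEM with 10% hiFBS and penicillin/streptomycin at 37 °C, 5% CO₂. Cells trypsinized, seeded at 4 x 10⁴ cell/ml and exposed to increasing concentrations for 72 h at 37 °C. Viability read by colorimetric MTT. EC₅₀ taken as the concentration reducing growth by 50% versus untreated cells.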

Another data set relates to Leishmania infantum. The data set can be described thus: Leishmanicidal activity against Leishmania infantum MHOM/TN/94/LV50 promastigotes after 24 hrs by MTT assay. The data set is classed as functional. Particulars: MHOM/TN/94/LV50, 24 h. (Formazan colour is commonly taken as a measure of viable cells.)
The subject of data set [6] is Trypanosoma brucei brucei. Briefly: Potency index, ratio of IC50 for tyrosol to IC50 for test compound against bloodstream form of Trypanosoma brucei brucei S16. The class given is functional.
In a further data set the test system is Leishmania major. The data set can be described thus: Leishmanicidal activity against Leishmania major MHOM/TN/95/GLC94 promastigotes after 24 hrs by MTT assay. The data set is classed as functional. The settings on record: MHOM/TN/95/GLC94, 24 h.

As to `OCCc1ccc(O)c(O)c1` [HYDROXYTYROSOL], the IC50 turned out to be 393 µM in the data set on Leishmania donovani [1] and 47.5 µM in data set [3]. The selectivity ratio in data set [2] is greater than 1. This molecule also gave an inhibition at 20 µM with Leishmania donovani [4] of 0%. Also, the IC50 at 72 h in data set [5] is greater than 50 µM.

With `CCCCCCCCCC(=O)OCCc1ccc(O)cc1`, the IC50 in the data set on Leishmania infantum amounted to 132 µM; in data set [3], 81.4 µM; in the data set with Leishmania major it was 65 µM. Besides, the selectivity ratio in data set [2] stood at 2.1. Further, the “Ratio IC50” value in data set [6] is given as 0.16. In the data set on Leishmania donovani [4], this molecule registered an inhibition at 20 µM of 34%. Moreover, the IC50 at 72 h in data set [5] came out at 172 µM.

For orientation: IC50 means the concentration needed to halve the response being measured. The inhibition is the drop in the measured response relative to a control, in per cent.
